Laboratory results: ChEMBL document CHEMBL4028913, “Discovery of Novel Potent VEGFR-2 Inhibitors Exerting Significant Antiproliferative Activity against Cancer Cell Lines” (J Med Chem, 2018)
Active and inactive are the calls of the source. The calls are words filed in the database; no cut-off is given here.

Key:
SN12C = experiment: Cytotoxicity against human SN12C cells after 48 hrs by SRB assay; format: functional
Procedure, shortened: (§1)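 NCI-60 panel; cells grown in RPMI 1640 with 5% FBS and 2 mM L-glutamine, plated at 5000–40 000 cells/well by doubling time, preincubated 24 h (37 °C, 5% CO2). Drug added at five concentrations, 1-log steps from 10−4 to 10−8 M, for 48 h. Fixed with TCA, stained with 0.4% SRB, absorbance read at 515 nm. Percent growth computed against time-zero and untreated controls; GI50, TGI and LC50 derived.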

[1] = Potency index, ratio of sunitinib GI50 to test compound GI50 for human non-small cell lung cancer cells; format: functional
SNB-75 = experiment: Cytotoxicity against human SNB75 cells after 48 hrs by SRB assay; format: functional; conditions: SNB-75, 48 h; procedure, shortened: as §1
MDA-MB-435 = experiment: Growth inhibition of human MDA-MB-435 cells at 10 uM after 72 hrs by CellTiter-Glo assay relative to control; format: functional; conditions: MDA-MB-435, 72 h, read-out: GI
Procedure, shortened: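 Cells in exponential phase seeded at 2000–4000 cells/well, then exposed 72 h at 37 °C, 5% CO2 with 0.1% final DMSO. Single-point screen at 10 μM final. […] Read-out was CellTiter-Glo luminescence.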

[2] = molecular target: Vascular endothelial growth factor receptor 2 (Homo sapiens, UniProt P35968); conditions: at 0.5 µM
Chain of Vascular endothelial growth factor receptor 2 (P35968 whole entry): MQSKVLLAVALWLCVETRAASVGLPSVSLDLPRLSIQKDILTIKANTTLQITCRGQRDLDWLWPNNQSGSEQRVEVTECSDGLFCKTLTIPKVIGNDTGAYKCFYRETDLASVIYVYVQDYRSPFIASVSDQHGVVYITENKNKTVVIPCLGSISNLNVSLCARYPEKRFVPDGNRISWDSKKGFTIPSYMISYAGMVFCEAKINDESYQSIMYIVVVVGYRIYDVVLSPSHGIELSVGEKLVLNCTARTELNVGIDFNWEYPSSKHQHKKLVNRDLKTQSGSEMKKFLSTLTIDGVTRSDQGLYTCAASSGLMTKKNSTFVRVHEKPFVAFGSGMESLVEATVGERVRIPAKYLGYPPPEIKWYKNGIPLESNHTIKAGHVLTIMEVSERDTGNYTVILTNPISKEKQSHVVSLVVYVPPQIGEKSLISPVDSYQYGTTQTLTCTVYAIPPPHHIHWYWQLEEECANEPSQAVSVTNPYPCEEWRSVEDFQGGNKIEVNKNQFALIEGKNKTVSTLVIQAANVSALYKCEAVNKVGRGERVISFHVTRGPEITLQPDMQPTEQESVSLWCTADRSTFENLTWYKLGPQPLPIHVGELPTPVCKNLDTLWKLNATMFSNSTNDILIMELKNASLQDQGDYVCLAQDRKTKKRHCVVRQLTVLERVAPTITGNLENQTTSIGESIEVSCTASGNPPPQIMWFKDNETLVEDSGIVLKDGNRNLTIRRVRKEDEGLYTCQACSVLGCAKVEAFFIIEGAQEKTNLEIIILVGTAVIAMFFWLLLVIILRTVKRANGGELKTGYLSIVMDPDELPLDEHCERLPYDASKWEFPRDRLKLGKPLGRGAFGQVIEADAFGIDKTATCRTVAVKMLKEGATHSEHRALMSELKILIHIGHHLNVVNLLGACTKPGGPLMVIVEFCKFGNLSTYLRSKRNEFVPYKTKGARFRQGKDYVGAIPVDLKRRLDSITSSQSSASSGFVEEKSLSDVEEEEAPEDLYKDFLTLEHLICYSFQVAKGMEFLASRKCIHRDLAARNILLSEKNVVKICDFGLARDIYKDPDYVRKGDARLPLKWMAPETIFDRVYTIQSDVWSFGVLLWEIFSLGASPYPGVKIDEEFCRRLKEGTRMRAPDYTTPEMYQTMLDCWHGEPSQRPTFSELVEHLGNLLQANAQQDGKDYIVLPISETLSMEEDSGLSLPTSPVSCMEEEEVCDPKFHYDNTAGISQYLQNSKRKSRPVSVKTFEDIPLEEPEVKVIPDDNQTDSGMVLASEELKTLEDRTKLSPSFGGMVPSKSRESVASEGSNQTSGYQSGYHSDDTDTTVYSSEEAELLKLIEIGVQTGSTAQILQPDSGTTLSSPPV

[3] = molecular target: Ephrin type-A receptor 2 (Homo sapiens) (UniProt P29317); experiment: Inhibition of human EPHA2 at 0.5 uM relative to control
Chain of Ephrin type-A receptor 2 (Homo sapiens) (P29317 whole entry): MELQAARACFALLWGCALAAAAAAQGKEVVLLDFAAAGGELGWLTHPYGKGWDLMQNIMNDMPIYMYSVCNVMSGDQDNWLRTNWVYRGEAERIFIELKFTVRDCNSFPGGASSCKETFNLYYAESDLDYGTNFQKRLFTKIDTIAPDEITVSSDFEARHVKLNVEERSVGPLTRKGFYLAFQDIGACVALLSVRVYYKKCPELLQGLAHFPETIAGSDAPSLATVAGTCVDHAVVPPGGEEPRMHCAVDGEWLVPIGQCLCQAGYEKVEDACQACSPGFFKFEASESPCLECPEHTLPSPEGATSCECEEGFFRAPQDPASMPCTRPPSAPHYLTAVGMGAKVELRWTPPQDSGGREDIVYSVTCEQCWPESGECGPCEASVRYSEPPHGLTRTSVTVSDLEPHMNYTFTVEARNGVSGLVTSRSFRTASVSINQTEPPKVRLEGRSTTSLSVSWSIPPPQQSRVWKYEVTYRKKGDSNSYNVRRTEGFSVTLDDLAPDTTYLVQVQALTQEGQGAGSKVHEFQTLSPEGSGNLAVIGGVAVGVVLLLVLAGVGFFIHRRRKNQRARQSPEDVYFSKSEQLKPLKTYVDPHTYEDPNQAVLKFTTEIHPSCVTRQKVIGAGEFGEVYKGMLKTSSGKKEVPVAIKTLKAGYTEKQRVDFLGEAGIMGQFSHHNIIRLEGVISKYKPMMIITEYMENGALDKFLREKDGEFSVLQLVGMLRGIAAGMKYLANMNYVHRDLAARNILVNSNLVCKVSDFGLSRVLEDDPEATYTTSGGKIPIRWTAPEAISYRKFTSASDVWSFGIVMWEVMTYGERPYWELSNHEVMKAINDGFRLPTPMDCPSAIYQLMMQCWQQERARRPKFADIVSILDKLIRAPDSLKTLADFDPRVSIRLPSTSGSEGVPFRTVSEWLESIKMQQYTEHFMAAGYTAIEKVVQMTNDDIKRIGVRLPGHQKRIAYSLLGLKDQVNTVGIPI

SF-539 = experiment: Cytotoxicity against human SF539 cells after 48 hrs by SRB assay; format: functional; conditions: SF-539, 48 h; procedure, shortened: as §1
[4] = molecular target: TRAF2 and NCK-interacting protein kinase (Homo sapiens) (UniProt Q9UKE5); experiment: Inhibition of human TNIK at 0.5 uM relative to control
[5] = molecular target: Ephrin type-A receptor 8 (Homo sapiens) (UniProt P29322); experiment: Inhibition of human EPHA8 at 0.5 uM relative to control
Chain of Ephrin type-A receptor 8 (Homo sapiens) (P29322 whole entry): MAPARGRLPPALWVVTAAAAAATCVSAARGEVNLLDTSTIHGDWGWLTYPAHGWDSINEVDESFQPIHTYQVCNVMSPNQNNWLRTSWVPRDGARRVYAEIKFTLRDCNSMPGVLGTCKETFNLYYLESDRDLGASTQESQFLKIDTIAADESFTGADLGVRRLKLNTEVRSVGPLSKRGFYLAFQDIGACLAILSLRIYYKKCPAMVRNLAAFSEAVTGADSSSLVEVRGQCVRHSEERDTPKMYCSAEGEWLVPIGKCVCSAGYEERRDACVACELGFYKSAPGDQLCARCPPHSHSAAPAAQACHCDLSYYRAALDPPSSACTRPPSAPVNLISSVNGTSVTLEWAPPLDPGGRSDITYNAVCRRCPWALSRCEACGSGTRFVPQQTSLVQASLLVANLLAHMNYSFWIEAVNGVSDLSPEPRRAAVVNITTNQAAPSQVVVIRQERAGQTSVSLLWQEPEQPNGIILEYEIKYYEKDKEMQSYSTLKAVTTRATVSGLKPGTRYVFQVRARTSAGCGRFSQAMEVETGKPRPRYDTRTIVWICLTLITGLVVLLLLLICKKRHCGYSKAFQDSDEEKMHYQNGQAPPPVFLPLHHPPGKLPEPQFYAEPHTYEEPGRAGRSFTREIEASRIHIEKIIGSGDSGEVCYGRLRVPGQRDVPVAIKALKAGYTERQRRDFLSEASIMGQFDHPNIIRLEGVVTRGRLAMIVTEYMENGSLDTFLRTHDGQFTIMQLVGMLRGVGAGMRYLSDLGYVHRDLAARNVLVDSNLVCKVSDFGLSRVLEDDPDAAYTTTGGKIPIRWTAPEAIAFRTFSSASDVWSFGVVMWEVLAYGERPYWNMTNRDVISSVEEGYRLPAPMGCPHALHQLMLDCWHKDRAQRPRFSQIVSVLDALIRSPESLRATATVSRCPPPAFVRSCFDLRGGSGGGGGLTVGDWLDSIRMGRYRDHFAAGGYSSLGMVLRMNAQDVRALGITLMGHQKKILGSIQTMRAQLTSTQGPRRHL

[6] = Potency index, ratio of sunitinib GI50 to test compound GI50 for human renal cancer cells; format: functional, Renal cancer cell
HL-60(TB) = experiment: Cytotoxicity against human HL-60(TB) cells after 48 hrs by SRB assay; format: functional; conditions: HL-60, 48 h
Procedure, shortened: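 NCI-60 panel screen. Cells grown in RPMI 1640 with 5% FBS and 2 mM L-glutamine, plated at 5000–40 000 cells/well by doubling time, and preincubated 24 h at 37 °C in 5% CO2; Tz plates fixed at drug addition. Five concentrations, 1-log steps from 10−4 to 10−8 M, for 48 h. Suspension cells fixed with TCA (16% final), stained with 0.4% SRB, read at 515 nm. GI50, TGI and LC50 from percent-growth formulas.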

SNB-19 = experiment: Cytotoxicity against human SNB19 cells after 48 hrs by SRB assay; format: functional; conditions: SNB-19, 48 h; procedure, shortened: as §1
OVCAR-4 = experiment: Cytotoxicity against human OVCAR4 cells after 48 hrs by SRB assay; format: functional; conditions: OVCAR-4, 48 h; procedure, shortened: as §1
[7] = molecular target: Fibroblast growth factor receptor 4 (Homo sapiens) (UniProt P22455); experiment: Inhibition of human FGFR4 at 0.5 uM relative to control
Chain of Fibroblast growth factor receptor 4 (Homo sapiens) (P22455 22-802 limits assumed): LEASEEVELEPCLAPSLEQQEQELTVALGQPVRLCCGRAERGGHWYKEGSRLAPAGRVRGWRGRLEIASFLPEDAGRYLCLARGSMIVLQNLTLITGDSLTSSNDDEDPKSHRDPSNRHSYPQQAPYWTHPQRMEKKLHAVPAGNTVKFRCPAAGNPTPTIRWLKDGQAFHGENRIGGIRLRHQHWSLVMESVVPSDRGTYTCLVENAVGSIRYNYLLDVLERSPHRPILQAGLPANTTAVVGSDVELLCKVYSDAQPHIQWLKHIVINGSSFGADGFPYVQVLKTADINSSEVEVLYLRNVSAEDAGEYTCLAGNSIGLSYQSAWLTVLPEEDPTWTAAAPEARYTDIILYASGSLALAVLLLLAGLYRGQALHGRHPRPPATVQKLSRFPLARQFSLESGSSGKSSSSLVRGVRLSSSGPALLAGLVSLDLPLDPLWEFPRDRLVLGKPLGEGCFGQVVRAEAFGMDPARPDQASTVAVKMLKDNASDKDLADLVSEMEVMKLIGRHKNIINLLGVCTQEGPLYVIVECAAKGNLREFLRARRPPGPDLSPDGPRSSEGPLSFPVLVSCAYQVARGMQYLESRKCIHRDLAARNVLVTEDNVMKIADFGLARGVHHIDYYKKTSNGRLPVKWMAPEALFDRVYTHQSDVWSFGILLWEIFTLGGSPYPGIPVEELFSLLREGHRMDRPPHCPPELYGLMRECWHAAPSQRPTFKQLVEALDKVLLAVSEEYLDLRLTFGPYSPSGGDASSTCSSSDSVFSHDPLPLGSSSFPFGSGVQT

[8] = Potency index, ratio of sunitinib GI50 to test compound GI50 for human colon cancer cells; format: functional, Colon cancer cell
Procedure, shortened: (§2)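 GI50 is the concentration giving 50% reduction in net protein increase relative to control. Potency index is the reference-drug GI50 divided by the test-compound GI50.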

[9] = Potency index, ratio of sorafenib GI50 to test compound GI50 for human CNS cancer cells; format: functional, CNS cancer cell; procedure, shortened: as §2
A498 = experiment: Cytotoxicity against human A498 cells after 48 hrs by SRB assay; format: functional; conditions: A498, 48 h; procedure, shortened: as §1
HCT-15 = experiment: Cytotoxicity against human HCT15 cells after 48 hrs by SRB assay; format: functional; conditions: HCT-15, 48 h; procedure, shortened: as §1
UACC-62 = experiment: Cytotoxicity against human UACC62 cells after 48 hrs by SRB assay; format: functional; conditions: UACC-62, 48 h
Procedure, shortened: (§3)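 NCI-60 panel, five doses at 1-log steps from 10−4 to 10−8 M. Cells grown in RPMI 1640 with 5% FBS and 2 mM L-glutamine, seeded at 5000–40 000 cells/well and preincubated 24 h. Tz plates were TCA-fixed at drug addition. Drug exposure 48 h at 37 °C, then TCA fixation, 0.4% SRB stain and absorbance at 515 nm. GI50 taken from percent growth relative to Tz and control.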

[10] = molecular target: Ephrin type-A receptor 3 (Homo sapiens) (UniProt P29320); experiment: Inhibition of human EPHA3 at 0.5 uM relative to control
SW-620 = experiment: Cytotoxicity against human SW620 cells after 48 hrs by SRB assay; format: functional; conditions: SW-620, 48 h; procedure, shortened: as §3
PC-3 = experiment: Cytotoxicity against human PC3 cells after 48 hrs by SRB assay; format: functional; conditions: PC-3, 48 h; procedure, shortened: as §1
[11] = Potency index, ratio of sorafenib GI50 to test compound GI50 for human colon cancer cells; format: functional, Colon cancer cell; procedure, shortened: as §2
MCF7 = experiment: Cytotoxicity against human MCF7 cells after 48 hrs by SRB assay; format: functional; conditions: MCF7, 48 h; procedure, shortened: as §1
NCI/ADR-RES = experiment: Cytotoxicity against human NCI-ADR-RES cells after 48 hrs by SRB assay; format: functional; procedure, shortened: as §1
[12] = molecular target: Proto-oncogene tyrosine-protein kinase Src (Homo sapiens) (UniProt P12931); conditions: at 0.5 µM
[13] = molecular target: Ephrin type-A receptor 7 (Homo sapiens) (UniProt Q15375); experiment: Inhibition of human EPHA7 at 0.5 uM relative to control
Chain of Ephrin type-A receptor 7 (Homo sapiens) (Q15375 28-998 limits assumed): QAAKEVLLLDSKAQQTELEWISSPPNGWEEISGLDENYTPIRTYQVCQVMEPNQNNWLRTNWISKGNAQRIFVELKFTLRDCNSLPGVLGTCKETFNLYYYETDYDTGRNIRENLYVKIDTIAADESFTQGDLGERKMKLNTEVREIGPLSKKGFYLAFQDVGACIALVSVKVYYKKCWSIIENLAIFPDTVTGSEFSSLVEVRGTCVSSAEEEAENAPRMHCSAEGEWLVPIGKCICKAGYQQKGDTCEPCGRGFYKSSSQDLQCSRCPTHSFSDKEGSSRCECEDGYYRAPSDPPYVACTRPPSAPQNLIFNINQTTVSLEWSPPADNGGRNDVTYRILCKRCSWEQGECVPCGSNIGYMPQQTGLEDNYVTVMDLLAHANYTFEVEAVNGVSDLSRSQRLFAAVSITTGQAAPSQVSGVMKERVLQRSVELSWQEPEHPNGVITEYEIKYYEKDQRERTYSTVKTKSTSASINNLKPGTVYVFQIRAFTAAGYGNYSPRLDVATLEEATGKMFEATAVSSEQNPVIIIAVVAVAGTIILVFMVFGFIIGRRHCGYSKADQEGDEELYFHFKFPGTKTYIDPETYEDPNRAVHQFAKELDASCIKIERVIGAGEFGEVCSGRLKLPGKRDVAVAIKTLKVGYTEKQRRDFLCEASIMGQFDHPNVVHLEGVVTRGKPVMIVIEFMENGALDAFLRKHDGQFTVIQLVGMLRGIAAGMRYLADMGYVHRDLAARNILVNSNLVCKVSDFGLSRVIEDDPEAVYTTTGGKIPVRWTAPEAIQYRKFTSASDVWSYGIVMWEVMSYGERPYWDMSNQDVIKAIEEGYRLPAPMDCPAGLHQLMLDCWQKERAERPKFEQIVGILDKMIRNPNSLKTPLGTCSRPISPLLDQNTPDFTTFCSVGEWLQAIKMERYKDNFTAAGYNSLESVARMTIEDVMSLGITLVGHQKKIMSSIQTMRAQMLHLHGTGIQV

A-431 = experiment: Growth inhibition of human A431 cells at 10 uM after 72 hrs by CellTiter-Glo assay relative to control; format: functional; conditions: A-431, 72 h, read-out: GI
Procedure, shortened: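 A431 cells seeded at 2000–4000 cells/well and treated with 10 μM final compound, 0.1% DMSO, for 72 h at 37 °C, 5% CO2. Viability read by CellTiter-Glo. Inhibition ratio = 1 − Vsample/Vvehicle control; triplicate.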

[14] = read-out: LC50 (the source's name)

COc1cc2ncnc(Oc3ccc(NC(=O)Nc4ccc(CN5CCOCC5)c(C(F)(F)F)c4)c4ccccc34)c2cc1OC
GI50 (SN12C): 0.29 µM
TGI (SN12C): 1.86 µM
CC50 (SN12C; [14]): 13.2 µM
RatioGI50 [1]: 5 - 7.7
GI50 (SNB-75): 1.05 µM
TGI (SNB-75): 13.8 µM
CC50 (SNB-75; [14]): 38.9 µM
inhibition of growth at 10 µM (MDA-MB-435): 98.4%
inhibition [2]: Active
inhibition [3]: Active
GI50 (SF-539): 1.58 µM
TGI (SF-539): 19.5 µM
CC50 (SF-539; [14]): 52.5 µM
inhibition [4]: Active
inhibition [5]: Active
RatioGI50 [6]: 6.8
GI50 (HL-60(TB)): 0.38 µM
TGI (HL-60(TB)): 2.14 µM
CC50 (HL-60(TB); [14]): > 100 µM
GI50 (SNB-19): 2.57 µM
TGI (SNB-19): 14.1 µM
CC50 (SNB-19; [14]): 43.6 µM
GI50 (OVCAR-4): 0.12 µM
TGI (OVCAR-4): 10.5 µM
CC50 (OVCAR-4; [14]): 35.5 µM
inhibition [7]: > 96%
RatioGI50 [8]: 1.1 - 3.7
RatioGI50 [9]: 1.6 - 2.9
GI50 (A498): 0.05 µM
TGI (A498): 0.52 µM
CC50 (A498; [14]): 30.9 µM
GI50 (HCT-15): 1 µM
TGI (HCT-15): 5.13 µM
CC50 (HCT-15; [14]): 28.2 µM
GI50 (UACC-62): 0.6 µM
TGI (UACC-62): 3.47 µM
CC50 (UACC-62; [14]): 18.6 µM
inhibition [10]: Active
GI50 (SW-620): 1.1 µM
TGI (SW-620): 11.8 µM
CC50 (SW-620; [14]): > 100 µM
GI50 (PC-3): 1.78 µM
TGI (PC-3): 12.6 µM
CC50 (PC-3; [14]): > 100 µM
RatioGI50 [11]: 1.6 - 2.9
GI50 (MCF7): 0.33 µM
TGI (MCF7): 11 µM
CC50 (MCF7; [14]): > 100 µM
GI50 (NCI/ADR-RES): 0.76 µM
TGI (NCI/ADR-RES): 58.9 µM
CC50 (NCI/ADR-RES; [14]): > 100 µM
inhibition [12]: Active
inhibition [13]: Active
inhibition of growth at 10 µM (A-431): 57.7%
